Screens from PubChem.
This is a sample that favours compounds with a hit; in the whole collection about 0.7% have one here.
XiGFP reactiv = activators of inactive X chromosome reactivation, primary screen, imaging, XiGFP fibroblasts, GFP high-content imaging, set 2; XiGFP mouse fibroblasts, % GFP-positive cells imaging, 3 d; cells co-treated with 5-aza-dC sensitizer; scaled so ellipticine positive control = 100%; activation, % at 7.58 µM; 360,000 compounds, 0.055% hits;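 active = mean normalized replicate activation at least 10% and every replicate at or above 10%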
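Assay system – SV40-immortalized XiGFP fibroblast cells, line 68-5-11 · Buffer or medium – DMEM supplemented with 5-aza-dC as sensitizing agent · Dosing – one concentration, pinned · Benchmarks – positive control ellipticine, 6 µM final · Times – 3 days compound exposure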
Glyco luc inh = increase of ERlucT glycosylation luciferase signal, primary screen, N-linked glycosylation inhibitor project, D54 ERlucT cells, luminescence, set 2 | reporter increase, % at 12.5 µM | 360,000 compounds, 0.23% hits | AID 588692, 2011 | D54 ERlucT glycosylation luciferase reporter, 24 h; percent of 100 nM tunicamycin response;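 active = mean luciferase reporter signal, scaled so untreated is 0 and the glycosylation-blocking control 100, at or above a set limit in every replicate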;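 note: luciferase carries N-glycosylation sites so blocking glycosylation raises the light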
Vif imaging = HIV Vif self-association inhibitors, primary screen, imaging, HEK293T, single point; 340,000 compounds, 0.35% hits; inhibition, % at 7.49 µM; HEK293T cells, Vif self-association by quenched fluorescence, 24 h; in the data active = inhibition above about 50%, passing the limit was not always enough
CaV13 ICDI inh = Disruptors of the CACNA1D IQ motif to Ca2+-dependent inactivation inhibitor domain association, primary screening, Förster resonance energy transfer in intact living … | HEK cells, CFP/YFP FRET ICDI-IQ, plate reader, 10 min; percent FRET-ratio fall versus neutral wells | 340,000 compounds, 0.098% hits | AID 743397 | inhibition, % at 12.3 µM;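 active = mean replicate inhibition of at least 30% and at least 1% of replicates passing that level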
GC-B act = human GC-B receptor activators, primary screen, HEK293 GC-B cells, cGMP TR-FRET, EC30 CNP | Atrial natriuretic peptide receptor 2 (Homo sapiens), P20594 | 0% at EC30 CNP, 100% saturating CNP | activation, % at 10 µM | 370,000 compounds, 0.11% hits | AID 1920062, 2024;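 active = activation at 10 µM reaching about 35% in either raw or pattern-adjusted values, limit read from the data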
Target sequence (P20594 whole entry, looked up): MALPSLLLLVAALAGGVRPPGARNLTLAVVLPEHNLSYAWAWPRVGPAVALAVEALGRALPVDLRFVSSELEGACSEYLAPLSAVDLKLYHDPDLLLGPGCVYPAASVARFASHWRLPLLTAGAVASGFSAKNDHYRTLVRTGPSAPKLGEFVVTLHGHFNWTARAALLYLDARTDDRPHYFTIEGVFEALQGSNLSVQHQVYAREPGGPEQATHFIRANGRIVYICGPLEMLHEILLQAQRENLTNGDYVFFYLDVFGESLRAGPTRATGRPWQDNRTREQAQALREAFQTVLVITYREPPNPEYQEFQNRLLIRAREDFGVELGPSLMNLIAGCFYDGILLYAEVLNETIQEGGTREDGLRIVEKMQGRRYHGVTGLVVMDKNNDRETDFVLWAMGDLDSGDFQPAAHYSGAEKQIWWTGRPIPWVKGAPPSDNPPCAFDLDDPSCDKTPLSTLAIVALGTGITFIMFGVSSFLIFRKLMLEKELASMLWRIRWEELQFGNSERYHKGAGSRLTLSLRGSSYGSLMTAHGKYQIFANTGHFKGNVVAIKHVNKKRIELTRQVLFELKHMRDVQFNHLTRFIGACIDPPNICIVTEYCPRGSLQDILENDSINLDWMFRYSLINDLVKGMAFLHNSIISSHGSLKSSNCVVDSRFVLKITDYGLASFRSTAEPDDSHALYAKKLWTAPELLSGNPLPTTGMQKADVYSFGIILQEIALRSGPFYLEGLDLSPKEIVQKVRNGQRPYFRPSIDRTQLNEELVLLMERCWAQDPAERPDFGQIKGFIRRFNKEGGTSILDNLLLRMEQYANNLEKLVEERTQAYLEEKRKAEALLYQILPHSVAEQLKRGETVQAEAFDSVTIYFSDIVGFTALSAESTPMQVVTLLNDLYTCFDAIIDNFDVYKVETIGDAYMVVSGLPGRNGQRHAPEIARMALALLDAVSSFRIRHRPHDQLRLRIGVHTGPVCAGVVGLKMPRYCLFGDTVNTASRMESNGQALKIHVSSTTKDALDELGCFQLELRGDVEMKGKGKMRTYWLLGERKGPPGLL
NPR1 activator = GC-A stimulated cGMP production enhancers – HEK293 GC-A cells, cGMP TR-FRET, EC30 ANP, primary screen; Atrial natriuretic peptide receptor 1 (Homo sapiens), P16066; 0% at EC30 ANP, 100% saturating ANP; activation, % at 10 µM; 370,000 compounds, 0.14% hits; AID 1671463, 2021; in the data active = activation above about 40%
Hits are given with their value; – = inactive; ? = inconclusive; · = no result shown; + = active, no number.

SMILES	XiGFP reactiv	Glyco luc inh	Vif imaging	CaV13 ICDI inh	GC-B act	NPR1 activator
Cc1noc(C)c1NC(=O)N(C)C[C@@H]1OCCCC[C@@H](C)Oc2ccc(NC(=O)C3CCCCC3)cc2C(=O)N([C@@H](C)CO)C[C@@H]1C	–	·	·	·	·	·
N#C[C@H]1[C@@H](c2ccc(C#CC3CCCC3)cc2)[C@@H](CO)N1C(=O)c1cccc(F)c1	–	·	·	·	·	·
CC1=C(C(=O)N2CCOCC2)C(c2ccc(O)cc2)NC(=S)N1 (stereo not drawn)	–	–	–	–	41	–
CCn1cnc2c1c(=O)n(CC(=O)NCc1ccccc1)c(=O)n2Cc1ccccc1	–	–	–	–	–	–
CCCCSc1nn[nH]n1	·	–	52.0	–	–	–
CCOC(=O)c1cc2c(=O)n3ccccc3nc2n(Cc2ccc(Cl)cc2)c1=N	–	–	–	+	–	–
C[C@H](CO)N1C[C@H](C)[C@H](CN(C)C(=O)Nc2ccc(F)cc2)Oc2c(NC(=O)Nc3cccc4ccccc34)cccc2C1=O	–	·	·	·	·	·
Cc1c(C(=O)NCc2ccc3c(c2)OCCO3)sc(=O)n1Cc1ccccc1F	–	–	–	73	–	–
CC1CCCCC1NC(=O)CN1C(=O)c2cccc(N)c2C1=O (stereo not drawn)	–	–	–	+	–	–
CCC(=O)Nc1ccc(-c2nnc(SCc3ccc(C(=O)Nc4nccs4)cc3)n2CC)cc1	·	–	67.3	–	–	–
O=C(/C=C\Nc1ccc2c(c1)OCO2)c1cccs1	–	–	66	–	–	–
CCOc1ccc(S(=O)(=O)N(CC)CC(=O)N2CCCC2)cc1C	–	–	–	–	–	–
COC(=O)c1ccc(C2C(C#N)=C(N)Oc3cc(O)ccc32)cc1 (stereo not drawn)	–	–	–	–	–	–
CN(Cc1nc2ccccc2n1C)S(=O)(=O)c1ccc(Cl)cc1	·	–	50	·	–	–
CC(C)NC(=O)N(C)C[C@@H]1Oc2ccc(NC(=O)Cn3cnnn3)cc2C(=O)N([C@@H](C)CO)C[C@H]1C	–	·	·	·	·	·
O=S(=O)(N[C@@H]1CC[C@H](CCn2cc(C3CC3)nn2)O[C@H]1CO)c1ccc(Cl)cc1	–	·	·	·	·	·
CN1C(=O)c2cccc(NC(=O)C3CCCCC3)c2C1=O	–	–	–	–	55	–
Cc1ccc2nc3c(cc(C(N)=S)c(=N)n3CCCOC(C)C)c(=O)n2c1	·	36.8	–	34.0	–	–
O=[N+]([O-])c1ccc(Sc2cccc[n+]2[O-])c2nonc12	58.7	–	76.9	–	–	–
CCN1CCCC1CNS(=O)(=O)c1ccc(F)c(Cl)c1 (stereo not drawn)	–	–	51	–	–	–
CC(=O)Nc1ccc(/C=C/C(=O)c2ccc3c(c2)OCCO3)cc1	–	?	56	–	–	–
N#CCC(CNc1ncc(C(F)(F)F)cc1Cl)OC(=O)c1cccc([N+](=O)[O-])c1 (stereo not drawn)	·	28.6	–	–	–	–
CCOC(=O)COc1ccc(S(=O)(=O)c2ccc(OCC(=O)OCC)cc2)cc1	·	–	120.2	–	–	–
O=[N+]([O-])c1nn(-c2ccc(Cl)cc2)n(O)c1=NCc1ccccc1Cl	–	–	–	–	–	43
COc1ccc2c3c([nH]c2c1)[C@@H](CO)N(C)CC31CN(S(=O)(=O)c2cccc(F)c2)C1	–	·	·	·	·	·
SMILES	XiGFP reactiv	Glyco luc inh	Vif imaging	CaV13 ICDI inh	GC-B act	NPR1 activator
COC1C(CO)OC(n2c3c(Cl)cccc3c3c4c(c5c6cccc(Cl)c6[nH]c5c32)C(=O)NC4=O)C(O)C1O (stereo not drawn)	23	–	–	–	–	–
C[C@H](CO)N1C[C@H](C)[C@@H](CN(C)Cc2ccc(-c3ccccc3)cc2)Oc2ccc(N(C)C)cc2C1=O	–	·	·	·	·	·
Cc1ccc(C(=O)N/C(=C/c2ccc(-c3ccc([N+](=O)[O-])cc3)o2)C(=O)NCCCN(C)C)cc1	62	–	–	–	–	–
N#C/C(=C\c1ccccc1C(F)(F)F)C(=O)Nc1ccccc1	–	–	–	–	–	–
C[C@H](CO)N1C[C@H](C)[C@@H](CN(C)S(=O)(=O)c2ccc(F)cc2)Oc2cc(C3=CCCCC3)ccc2S1(=O)=O	–	·	·	·	·	·
O=C1C=CC(=O)N1CCCCCCCCCCN1C(=O)C=CC1=O	–	–	–	–	44	–
Cc1ccc(S(=O)(=O)N2CCCCC2)cc1NC(=O)CSc1ncccn1	–	–	54.1	–	–	–
COc1ccc(Sc2cnn(-c3ccccc3)c(=O)c2Cl)cc1	·	–	51	–	–	–
CCN1CCc2c(sc(NC(=O)Cc3ccccc3)c2C(N)=O)C1	–	–	–	–	–	–
CCOC(=O)C1=C(O)/C(=C/c2ccc(OCC(=O)O)c(OC)c2)SC1=Nc1ccc(OCC)cc1	–	–	–	·	–	–
Cc1cc2c(C)cc(=O)oc2c2c1NCCC2	·	–	–	32.8	–	–
Nc1ncc(-c2ccccc2)c(-c2ccc(O)cc2O)n1	–	–	–	–	–	46
N#CC1=C(N)Oc2cc(N)ccc2C1c1cccc(F)c1 (stereo not drawn)	–	–	–	–	–	43
CCN1CCc2c(sc(NC(=O)c3ccc(S(=O)(=O)N(CC)c4ccccc4)cc3)c2C(N)=O)C1	73	–	–	–	–	–
O=C(O)c1cccc(Nc2nc(N3CCOCC3)nc(N3CCOCC3)n2)c1	·	–	–	–	–	–
CCCNC(=O)C[C@H]1C[C@@H]2c3cc(NC(=O)c4cccnc4)ccc3O[C@@H]2[C@@H](CO)O1	–	·	·	·	·	·
COc1ccc(S(=O)(=O)Nc2ccc3c(c2)C(=O)N(C)C[C@@H](OC)[C@H](C)CN(C)[C@H](C)CO3)cc1	–	·	·	·	·	·
COC(=O)c1ccc2nc(-c3ccccc3)c(Cc3cccc(F)c3)n2c1	–	·	·	–	–	–
CCc1nc(Sc2nnnn2-c2ccccc2)c2c3c(sc2n1)CCCC3	–	–	–	–	–	–
C[C@H]1CCCCO[C@H](CN(C)C(=O)C2CCCCC2)[C@@H](C)CN([C@@H](C)CO)C(=O)c2cc(NS(C)(=O)=O)ccc2O1	–	·	·	·	·	·
